Many of the other results were omitted from the sample, so hits are more common in it than they were.
Tb MetRS inh: Trypanosoma brucei MetRS inhibition | purified T. brucei MetRS, ATP depletion, Kinase-Glo luminescence | inhibition, % at 11.9 µM | hit rate 0.4% among 360,000;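 active = inhibition above a per-plate cutoff of the control wells' mean inhibition plus 3 SD, cut at about 5.5% in these data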;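 note: 0% = DMSO wells median and 100% = median of wells with control inhibitor compound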
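Dosing: 11.9 µM single point; system: parasite MetRS enzyme; technique: luminescence of leftover ATP; times: 15 min enzyme-compound preincubation, 2 h reaction, 10 min detection, 25 °C; replicates: each compound tested once; read-out basis: percent inhibition relative to median high and low control wells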
UPR XBP1 act: activators of adaptive arm of unfolded protein response (XBP1); CHO-XBP1 luciferase reporter, IRE1-XBP1 UPR activation, luminescence; percent of tunicamycin response, DMSO as zero; activation, % at 20 µM; hit rate 0.33% among 330,000; AID 463104;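 active = versus positive control, 20 µM dose yields 30% or more activation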;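 note: 100% = tunicamycin at 10 µg/mL and 0% = DMSO only wells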
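Material – CHO cell line with stable XBP1 luciferase reporter · Buffer or medium – F12 plus 10% FBS · Compound – single point, 20 µM final compound, 1% DMSO · Schedule – 16-18 h cell attachment at 37 °C, then 6 h compound exposure · Signal – Steady-Glo luminescence read · Benchmarks – high control tunicamycin 10 µg/mL final, low control DMSO vehicle only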
CHOP inh: blocks CHOP induction under ER stress; AID 2732; hit rate 3.8% among 220,000; CHO-K1 CHOP-promoter luciferase, tunicamycin-induced, 15-18 h; inhibition, % at 10 µM;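 active = compounds that reduced the stress-induced luciferase reporter signal by more than about 70% of percent inhibition, limit read from the data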;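 note: 0% = tunicamycin plus vehicle and 100% = wells without tunicamycin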
UPR CHOP act: apoptotic UPR (CHOP) activation; activation, % at 10 µM; hit rate 0.34% among 330,000; AID 449763; CHO-CHOP luciferase reporter, luminescence; percent of tunicamycin response over DMSO baseline;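 active = at 10 µM dose, activation of 40% or more, normalized to positive control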;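 note: 100% = tunicamycin at 10 µg/mL and 0% = DMSO alone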
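Dosing – one dose, 10 µM in 0.5% DMSO · System – CHO-CHOP cells, stable luciferase reporter of PERK-eIF2a-CHOP signalling · Input – 500 cells/well · Control set – tunicamycin 10 µg/mL final as positive, DMSO-only wells as negative · Timing – 6 h compound treatment, 37 °C · Measure – % activation vs tunicamycin · Technique – luminescence read with Steady-Glo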
V-ATPase pHluor: regulators of yeast V-ATPase proton transport; S. cerevisiae, pHLuorin cytosolic pH fluorescence; response, % at 10 µM; hit rate 0.37% among 350,000; in the data active = response mostly above about 7.3%, no sharp cut-off; inactive = mostly below about 5.4%; note: actives read high
Numbers without * were called inactive; nt = no result given.

SMILES	Tb MetRS inh	UPR XBP1 act	CHOP inh	UPR CHOP act	V-ATPase pHluor
COc1cccc(/C=N/n2c(C3CCCCC3)n[nH]c2=S)c1	0	-2	nt	-1	0
COCCNC(=O)C1CCCN(C(=O)c2sc(-c3ccccc3)nc2C)CC1 (stereo not drawn)	0	nt	nt	nt	nt
Cc1ccc(OCCN2CCC2(C)C(=O)Nc2ccc3c(c2)OCCO3)cc1 (stereo not drawn)	0	nt	nt	nt	nt
CCOC(=O)C1=C(COc2ccc(C)cc2)NC(=O)NC1c1cc(C)ccc1C (stereo not drawn)	0	5	90*	1	-1
CCOC(=O)c1c(/N=C/N(C)C)sc(/C=N/Nc2ccccc2)c1-c1ccccc1	-1	-1	82*	4	-3
CCc1nc2ccc(C(=O)NCCCn3ccnc3)cn2c1N(C)C(=O)COc1ccccc1	0	nt	nt	nt	nt
CCN(CC)c1ccc(NC(=O)c2cnc3ccccn3c2=O)c(C)c1	-1	6	81*	3	0
N/C(=N\OC(=O)c1ccccc1)c1ccccn1	-3	-7	86*	-10	5
CC1=C(CC(=O)c2ccc(Cl)cc2)C(=O)c2ccccc2C1=O	-1	2	72*	3	0
O=C(Nc1cc(S(=O)(=O)N2CCCCC2)ccc1Cl)c1ccc(F)cc1	0	-3	nt	0	2
COc1ccc(/C=N/NC(=O)CSc2nnc(CCCc3ccc(OC)c(C)c3)o2)cc1	0	-7	70*	0	0
CSc1ccc(/C=C/C(=O)Nc2ccccc2)cc1	-1	-4	84*	-3	0
C=CCOC(=O)N1CCN(c2cccc(C(F)(F)F)c2)CC1	0	2	81*	-2	-4
CCN1CCN(CCNC(=O)c2ccc3c(c2)N(Cc2ccc(F)cc2)C(=O)/C(=C/c2ccccc2)S3)CC1	0	-1	107*	4	1
Cc1ccc(-n2c(CCc3ccccc3)nnc2SCC(=O)NCc2ccccc2)cc1C	-1	-2	85*	3	3
CCc1ccc(C(=O)N/N=C/c2cccc3ccccc23)nc1	-1	3	79*	6	-3
CCOc1cc(/C=C2/NC(=O)N(CC(=O)Nc3cccc(C)c3)C2=O)ccc1O	1	1	43	0	3
COc1cc(F)cc(-c2ccc3c(c2)c(-c2cccs2)c(-c2cc(OC)cc(OC)c2)n3C)c1	0	6	nt	-1	4
CN(Cc1ccccc1)c1nc(-c2cccc([N+](=O)[O-])c2)nc2ccccc12	1	-2	29	0	9
COc1ccc(N(C(=O)c2snc(C(N)=O)c2N)C(C(=O)NC2CCCC2)c2cccs2)cc1OC (stereo not drawn)	-1	2	nt	1	2
C=CCN1C(=O)N/C(=C/c2ccc(N3CCOCC3)o2)C1=O	nt	-4	94*	28	nt
Cc1ccc(/C=C/C(=O)N2CCc3ccccc3C2)cc1	-1	2	72*	3	3
COC(=O)C1=CN(c2ccc(C)cc2)C(N)=C(C#N)C1c1ccccc1F (stereo not drawn)	-1	nt	nt	nt	nt
CCOC(=O)C(NC(C)=O)C(O)c1ccc([N+](=O)[O-])cc1 (stereo not drawn)	0	-3	-4	3	-3
COc1ccc2c(-c3ccccc3)cc(SCC(=O)NC(N)=O)nc2c1	0	-1	77*	-2	-2
SMILES	Tb MetRS inh	UPR XBP1 act	CHOP inh	UPR CHOP act	V-ATPase pHluor
O=C(CSCc1ccc(Cl)cc1)N/N=C/c1ccccc1	2	0	-10	-1	3
CSC1CCCCC1(O)CSc1nc2c(cc1C#N)CCCC2 (stereo not drawn)	0	2	85*	2	-12
Cc1nc(NC(=O)/C=C/c2ccccc2)sc1C(=O)N(C)C	0	0	-10	3	-1
Cc1cccc(C)c1NC(=O)CN(C)C(=O)c1ccc(OCc2ccccc2)cc1	0	nt	nt	nt	-1
O=c1ccn([C@@H]2O[C@H](CNCC3=Cc4cc(O)ccc4OC3)[C@@H](O)[C@H]2O)c(=O)[nH]1	-1	nt	nt	nt	8
COCCn1c(SCC(=O)Nc2cc(C)nn2-c2ccccc2)nnc1-c1ccncc1	0	-1	1	3	0
O=c1oc(-c2ccccc2)cc(Cl)c1Cl	-1	2	nt	58*	-34

High-throughput results (PubChem BioAssay)
